Calls of active or inactive are those of the source.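 How the source made its calls: active means maximum enhancement above 22% with a fitted EC50 greater than zero; inactive means the rest.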

Test system in one test: not listed separately
The test is described as follows: mutant MDM2 reporter signal enhancers, dose response, cell-based, luciferase luminescence (AID 1442). The following applies: mutant MDM2 reporter cells, luciferase luminescence enhancement, 2 h; stronger effect = higher value. Put shortly:
(§1)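 assay system = MDM2-luciferase fusion reporter cells | detection = luminescence | timing = compound exposure of 2 h at 37 °C | read-out basis = percent signal enhancement over untreated cells, blank-corrected, four-parameter logistic fit | benchmarks = cells without compound as reference, wells for blank correction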
Turning to `Cc1ccc(C=C2C(Cl)=C(Cl)C(Cl)=C2Cl)cc1`, the maximum enhancement is 10.2% (inactive).

Consider `COc1ccccc1-c1cc(SC)c(C#N)c(=O)o1`, for which the maximum enhancement was 18% (inactive).

Turning to `O=C1C(Cl)=C(N2CCCCC2)C(=O)C(Cl)=C1c1cnc(N2CCCCC2)s1`, the maximum enhancement was 16.3% (inactive).

Consider `CCN(CC)c1ccc(/C=C2/C(=O)c3ccc(C(=O)O)cc3C2=O)cc1`, for which the maximum enhancement was 15.6% (inactive).

A further test concerns mutant MDM2 reporter cells, luciferase luminescence enhancement, 2 h. The description is as above.
Details: not given
Put shortly:
as §1
By EC50 is commonly meant the concentration that produces a half-maximal response. On to `COC(=O)CSC1=C(C#N)C(=O)NC(c2ccccc2)S1` (configuration not stated), for which the EC50 is 4.1 µM.

Turning to `CCN(CC)c1ccc(/C=C2\C(=O)c3ccc(C(=O)O)cc3C2=O)cc1`, the EC50 is 216 µM (inactive).

Turning to `COc1ccc(NC(=O)/C(Cl)=C(/Cl)S(=O)Cc2ccc(C)cc2)cn1` (configuration not stated), the EC50 is 0.84 µM.

Turning to `CCOC(=O)/C=C/C(=O)Nc1ccccc1-c1ccccc1NC(=O)/C=C/C(=O)OCC`, the EC50 is 1320 µM.

Regarding `CC1=NN(c2cccc(C(=O)O)c2)C(=O)/C1=C\C=C/c1ccccc1`, the EC50 was 92.9 µM.

In the case of `Nc1cccc2c1C(=O)N(C(=O)/C=C/c1cccc(Br)c1)C2=O`, the 50% effective concentration (EC50) was 16.5 µM.

As to `COCCNC(=O)/C(C#N)=C/c1cccc(/C=C(\C#N)C(=O)NCCOC)c1`, the EC50 is 0.73 µM.

For the molecule `CC(C)c1ccc2c(c1)C1(NN=C(c3ccccc3)S1)C(=O)N2` (configuration not stated), the EC50 was 1.42 µM.

With `CCOC(=O)N1C/C(=C\c2ccccc2)C(=O)/C(=C/c2ccccc2)C1`, the EC50 is 1.94 µM.

Take `Cc1ccc2c(c1)c1ccc3c(c1n2C)C(=O)C=CC3=O`: the EC50 was 1.83 µM.

Take `CC(C)CC(=O)/C=C/n1c(=S)oc2ccccc21`: the EC50 is 4.79 µM.

`O=C(/C=C/c1cccc([N+](=O)[O-])c1)n1cnc2ccccc21`: the EC50 was 1.72 µM.

Turning to `Cc1cc(C)nc(S/C=C/C(=O)c2ccc(F)cc2)n1`, the EC50 was 2.67 µM.

In the case of `C=C1C(=O)O[C@@H]2C[C@@H](C)[C@@H]3C=CC(=O)[C@@]3(C)[C@@H](O)[C@H]12`, the EC50 is 1.11 µM.

Turning to `CCSc1nc2ccccc2n1C(=O)/C=C\c1ccc(OC)c(OC)c1`, the EC50 is 1630 µM.

Regarding `C=CCSc1nc2ccccc2n1C(=O)/C=C/c1cc(OC)c(OC)c(OC)c1`, the EC50 was 1.16 µM.

Take `CN(C)C(=S)SSC(=S)N(C)C`: the EC50 was 0.08 µM.

In the case of `Cc1cccc2c1c1ccc3c(c1n2C)C(=O)C=CC3=O`, the half-maximal effective concentration (EC50) is 1.43 µM.

`CC(C)c1ccc(OCc2cccc(C(=O)N/N=C/c3cccnc3)c2)cc1`: the EC50 is 200 µM (inactive).

With `Cc1cc(C)nc(S/C=C/C(=O)c2ccccc2)n1`, the EC50 is 0.79 µM.

Consider `CC(NC(=O)Cn1ncc(Cl)c(Cl)c1=O)C12CC3CC(CC(C3)C1)C2` (configuration not stated), for which the EC50 is 41.6 µM.

`C=CS(=O)(=O)c1ccc(Oc2ccc(S(=O)(=O)C=C)cc2)cc1`: the EC50 is 1.5 µM.

As for `CCOC(=O)C1=C(c2ccccc2)O/C(=C(/C#N)C(F)(F)F)S1`, the EC50 is 40.8 µM.

Take `COc1ccc(NC(=O)/C(Cl)=C(/Cl)S(=O)Cc2ccc(Cl)cc2)cn1` (configuration not stated): the EC50 was 0.46 µM.

As to `CCN1C/C(=C/c2ccc(OC)c(O)c2)C(=O)/C(=C/c2ccc(OC)c(O)c2)C1`, the EC50 is 888 µM.

On to `O=C(/C=C/c1cccnc1)/C=C/c1cccnc1`, for which the EC50 was 0.58 µM.

In the case of `CN(C(=O)c1cccc(COc2ccc(Cl)cc2Cl)c1)c1ccccc1`, the EC50 is 15.6 µM (inactive).

Consider `CCSc1nc2ccccc2n1C(=O)/C=C/c1ccc(OC)c(OC)c1`, for which the concentration for a half-maximal effect (EC50) was 1.13 µM.

As to `O=C(Cn1ncc(Cl)c(Cl)c1=O)NCC1CCCCC1`, the EC50 was 2.08 µM.

For `COc1ccc(CS(=O)/C(Cl)=C(/Cl)C(=O)Nc2ccc(OC)nc2)cc1` (configuration not stated), the EC50 was 3.41 µM.

For `COc1cccc(OC)c1C(=O)NNC(=O)c1cccc(COc2ccc3c(c2)CCC3)c1`, the EC50 was 562 µM (inactive).

Consider `COc1cc(/C=C2\COC/C(=C\c3cc(OC)c(OC)c(OC)c3)C2=O)cc(OC)c1OC`, for which the EC50 was 648 µM.

With `CN(C)c1nc(=NCc2ccco2)ss1`, the 50% effective concentration (EC50) was 0.1 µM.

For the origin of these results see PubChem BioAssay AID1442 (PCMD, 2008).
